Results gathered from unrelated publications.
Target: Myosin light chain kinase 2, skeletal/cardiac muscle (MYLK2, Homo sapiens, UniProt Q9H1R3)

SMILES	test	conditions	measurement	value
COc1cc(Nc2ncc(F)c(Nc3ccc4c(n3)NC(=O)C(C)(C)O4)n2)cc(OC)c1OC	binding, competition with immobilised ligand	10 µM	inhibition	58%
CC(C)(C)c1cc(C=C(C#N)C#N)cc(Br)c1O	enzyme activity, inhibitor	0.5 µM	remaining activity	99.3%
Cn1cc(-c2cccc(N3CCc4c(sc5c4CC(C)(C)C5)C3=O)c2CO)cc(Nc2ccncn2)c1=O	enzyme activity, inhibitor	1 µM	inhibition	14%
COc1ncccc1-c1cnn2ccc(N3CCN(C(=O)OC(C)C)CC3)nc12	binding, competition with immobilised ligand	1 µM	remaining binding	89%
Cn1cc(-c2cc(F)cc(N3CCn4c(cc5c4CCCC5)C3=O)c2CO)cc(Nc2ccc(N3CCN(C4COC4)CC3)cn2)c1=O	enzyme activity, inhibitor	0.1 µM	inhibition	17%
Nc1ncc(-c2nc(N3CCOCC3)nc(N3CCOCC3)n2)c(C(F)F)n1	binding, competition with immobilised ligand	10 µM	remaining binding	92%
Cn1cncc1[C@@](O)(COc1ccc(C#N)cc1-c1ccc(OC(F)(F)F)cc1)c1ccc(C#N)cc1	cell-free assay, competition with immobilised ligand	1 µM	remaining binding	100%
O=c1[nH]c2ccccc2n1C1CCN(Cc2ccc(-c3[nH]c4cc5ncnc5cc4nc3-c3ccccc3)cc2)CC1	cell-free assay	0.5 µM	remaining signal	103%
Cc1nn(C)cc1-c1nc2c(N3CCN(Cc4ccc(Cl)cc4)CC3)c(Cl)cnc2[nH]1	binding, competition with immobilised ligand	1 µM	remaining binding	61%
